Reference: PubChem BioAssay AID651583 (The Scripps Research Institute Molecular Screening Center, 2012)
Active and inactive are the calls of the source.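 The calls were made as follows: active = Toxic to Huh-7.5 liver cells, with CC50, the dose killing half the cells, at most 24 µM; inactive = CC50 above 24 µM.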

Test system: Huh-7.5 viability, XTT absorbance
Test: viability loss in Huh-7.5 hepatoma cells – cell-based, XTT absorbance, powder samples, cytotoxicity control for HCV core dimerization inhibitor project, late-stage follow-up (AID 651583)
In short: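 Material – Huh-7.5 cell line, viability by mitochondrial dehydrogenase activity · Replication – triplicate wells per concentration · Measure – CC50 from four-parameter sigmoidal fit of % inhibition versus DMSO · Benchmarks – DMSO control, cell-free compound blanks · Times – 72 h compound exposure at 37 °C · Technique – XTT-PMS absorbance, 450/650 nm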

| SMILES | CC50 |
| --- | --- |
| Cc1ccc(Cc2c(C)nc3nc(SCC(=O)NCCN4CCCN(S(C)(=O)=O)CC4)nn3c2C)cc1 | 193 µM (inactive) |
| Cc1ccc(Cc2c(C)nc3nc(SCC(=O)NCCN4CCNCC4)nn3c2C)cc1 | 33.8 µM (inactive) |
| Cc1ccc(Cc2c(C)nc3nc(SCC(=O)NCCN4CCCCCC4)nn3c2C)cc1 | 42.6 µM (inactive) |
| Cc1ccc(Cc2c(C)nc3nc(SCC(=O)NCCN4CCN(Cc5ccc(Cl)cc5)CC4)nn3c2C)cc1 | > 4 µM (inactive) |
| Cc1ccc(Cc2c(C)nc3nc(SCC(=O)NCCN4CCCN(S(=O)(=O)c5ccc(C)cc5)CC4)nn3c2C)cc1 | 13.8 µM |
| Cc1ccc(Cc2c(C)nc3nc(SCC(=O)NCCN4CCN(Cc5ccc(F)cc5)CC4)nn3c2C)cc1 | 180 µM (inactive) |
| Cc1ccc(Cc2c(CCc3ccccc3)nc3nc(SC(Cc4ccccc4)C(=O)NCCN4CCOCC4)nn3c2C)cc1 (stereo unspecified) | 22.1 µM |
| Cc1ccc(Cc2c(C)nc3nc(SCC(=O)NCCN4CCCN(S(=O)(=O)c5ccccc5)CC4)nn3c2C)cc1 | 9.51 µM |
| Cc1ccc(Cc2c(C)nc3nc(SCC(=O)NCCN4CCOCC4)nn3c2C)cc1 | > 12 µM (inactive) |
| Cc1ccc(Cc2c(C)nc3nc(SCC(=O)NCCN4CCN(S(=O)(=O)c5ccccc5)CC4)nn3c2C)cc1 | 37.6 µM (inactive) |
| Cc1ccc(Cc2c(C)nc3nc(SCC(=O)NCCN4CCN(CCc5ccccc5)CC4)nn3c2C)cc1 | > 36 µM (inactive) |
